Data taken from ChEMBL document CHEMBL5108018, “Discovery of MDM2-p53 and MDM4-p53 protein-protein interactions small molecule dual inhibitors” (Eur J Med Chem, 2022).
pIC50: −log10 of the molar value. Calls of active or inactive are those of the source. The rule behind the calls is not given here.

Key:
HCT-116 = assay: Antiproliferative activity against human HCT-116 cells harboring wild type p53 overexpressing MDM2 assessed as inhibition of cell growth incubated for 48 hrs by MTS assay; type: functional, cell-based; details: HCT-116, 48 h
Summary of the method: (§1)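 MTS viability: cells seeded 1×10^4/well (HCT116), 3×10^3/well (SJSA-1, LNCaP), 5×10^3/well (MCF-7), treated ~24 h after plating with DMSO-stock compounds serially diluted in medium (final DMSO ≤0.1%). Ten or more concentrations over 1–100 µM, duplicates, ≥3 independent runs. Exposure 48 h (HCT116), 72 h (MCF-7), 96 h (SJSA-1, LNCaP). MTS 0.5 mg/mL added for 15–30 min, A490. IC50 from four-parameter variable-slope fit.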

SJSA-1 [1] = assay: Antiproliferative activity against human SJSA-1 cells harboring wild type p53 overexpressing MDM2/4 assessed as inhibition of cell growth incubated for 96 hrs by MTS assay; type: functional, cell-based; details: SJSA-1, 96 h; summary of the method: as §1
LNCaP = assay: Antiproliferative activity against human LNCaP cells harboring wild type p53 overexpressing MDM2/4 assessed as inhibition of cell growth incubated for 96 hrs by MTS assay; type: functional, cell-based; summary of the method: as §1
MCF7 = assay: Antiproliferative activity against human MCF7 cells harboring wild type p53 overexpressing MDM2/4 assessed as inhibition of cell growth incubated for 72 hrs by MTS assay; type: functional, cell-based; details: MCF7, 72 h; summary of the method: as §1
HEK-293T = assay: Cytotoxicity against HEK293T cells assessed as reduction in cell viability at 15 uM incubated for 96 hrs by MTS assay relative to control; type: toxicity, cell-based; details: human
Summary of the method: (§2)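 Single-concentration MTS viability with DMSO vehicle control (final ≤0.1%) run in parallel. HEK293T: 3×10^3 cells/well, 15 µM for 96 h. HCT116 p53(-/-): 20 µM for 48 h. Compound added ~24 h after plating; MTS 0.5 mg/mL in fresh medium for 15–30 min, A490. Mean ± SD of three independent experiments, one-way ANOVA with Bonferroni test.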

[2] = Antiproliferative activity against human HCT116-p53-null cells assessed as reduction in cell viability at 20 uM incubated for 48 hrs by MTS assay; type: functional; summary of the method: as §2
SJSA-1 [3] = assay: Induction of apoptosis in human SJSA-1 cells assessed as viable cells at 15 uM incubated for 96 hrs by Annexin V-FITC/7-AAD staining based flow cytometric analysis (reference value: 99.2%); type: functional; details: read-out: Activity
SJSA-1 [4] = assay: Induction of apoptosis in human SJSA-1 cells assessed as viable cells at 22.5 uM incubated for 96 hrs by Annexin V-FITC/7-AAD staining based flow cytometric analysis (reference value: 99.2%); type: functional; details: read-out: Activity
SJSA-1 [5] = assay: Induction of apoptosis in human SJSA-1 cells assessed as early apoptotic cells at 22.5 uM incubated for 96 hrs by Annexin V-FITC/7-AAD staining based flow cytometric analysis (reference value: 0.3%); type: functional
SJSA-1 [6] = assay: Induction of apoptosis in human SJSA-1 cells assessed as late apoptotic cells at 22.5 uM incubated for 96 hrs by Annexin V-FITC/7-AAD staining based flow cytometric analysis (reference value: 0.6%); type: functional
SJSA-1 [7] = assay: Induction of cell death in human SJSA-1 cells assessed as reduction in cell growth at 1.5 times IC50 incubated for 96 hrs by bright field microscopic analysis; type: functional, cell-based
Summary of the method: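 Brightfield microscopy of SJSA-1 cell morphology after 96 h with DMSO vehicle or compound.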

SJSA-1 [8] = assay: Induction of cell cycle arrest in human SJSA-1 cells assessed as accumulation of cells at G0/G1 phase at 15 uM incubated for 96 hrs by RNaseA/PI staining based flow cytometry analysis (reference value: 57.09 %); type: functional
SJSA-1 [9] = assay: Induction of cell cycle arrest in human SJSA-1 cells assessed as accumulation of cells at S phase at 15 uM incubated for 96 hrs by RNaseA/PI staining based flow cytometry analysis (reference value: 25.88 %); type: functional
SJSA-1 [10] = assay: Induction of cell cycle arrest in human SJSA-1 cells assessed as accumulation of cells at G2/M phase at 15 uM incubated for 96 hrs by RNaseA/PI staining based flow cytometry analysis (reference value: 17.24 %); type: functional
SJSA-1 [11] = assay: Induction of cell cycle arrest in human SJSA-1 cells assessed as accumulation of cells at G0/G1 phase at 22.5 uM incubated for 96 hrs by RNaseA/PI staining based flow cytometry analysis (reference value: 57.09 %); type: functional
SJSA-1 [12] = assay: Induction of cell cycle arrest in human SJSA-1 cells assessed as accumulation of cells at S phase at 22.5 uM incubated for 96 hrs by RNaseA/PI staining based flow cytometry analysis (reference value: 25.88 %); type: functional
SJSA-1 [13] = assay: Induction of cell cycle arrest in human SJSA-1 cells assessed as accumulation of cells at G2/M phase at 22.5 uM incubated for 96 hrs by RNaseA/PI staining based flow cytometry analysis (reference value: 17.24 %); type: functional

For `CC(C)(C)N1N=C(C(=O)NCCc2ccc(O)cc2)C(c2cccc(Cl)c2F)C12C(=O)Nc1cc(Cl)ccc12` (stereo unspecified), the pIC50 (HCT-116) was 4.52.

With `CCOC(=O)C1=NN(c2ccc(Cl)cc2)C2(C(=O)Nc3cc(Cl)ccc32)C1c1cccc(Cl)c1F` (stereo unspecified) the pIC50 (HCT-116) was 4.74, the pIC50 (SJSA-1 [1]) was 4.81 and the pIC50 (LNCaP) was 4.97. The pIC50 (MCF7) was 4.81, the Activity (HEK-293T) was 24% and the Activity [2] was 13%. It also gave a viability at 15 µM (SJSA-1 [3]) of 98.6%, a viability at 22.5 µM (SJSA-1 [4]) of 92.7% and an Activity (SJSA-1 [5]) of 2.9%. For the same compound, the Activity (SJSA-1 [6]) was 4.3%, the Activity (SJSA-1 [7]) was “Active” and the Activity (SJSA-1 [8]) was 67.51%. For the same compound, the Activity (SJSA-1 [9]) was 21.48%, the Activity (SJSA-1 [10]) was 11.01% and the Activity (SJSA-1 [11]) was 82.19%. It also gave an Activity (SJSA-1 [12]) of 11.13% and an Activity (SJSA-1 [13]) of 6.67%.

Work on `CCOC(=O)C1=NN(C(C)(C)C)C2(C(=O)Nc3cc(Cl)ccc32)C1c1cccc(F)c1` (stereo unspecified) yielded a pIC50 (HCT-116) of 4.35.

`CCOC(=O)C1=NN(C(C)(C)C)C2(C(=O)Nc3cc(Cl)c(F)cc32)C1c1cccc(Cl)c1F` (stereo unspecified) showed a pIC50 (HCT-116) of 4.45.

For `O=C(NCC1(O)CCC1)C1=NN(c2ccc(Cl)cc2)C2(C(=O)Nc3cc(Cl)ccc32)C1c1cccc(O)c1` (stereo unspecified), the pIC50 (HCT-116) was 4.43.

With `CCOC(=O)C1=NN(C(C)(C)C)C2(C(=O)Nc3cc(Cl)ccc32)C1c1ccc(F)cc1` (stereo unspecified) the pIC50 (HCT-116) was 4.30.

With `CCOC(=O)C1=NN(C2CCCCC2)C2(C(=O)Nc3cc(Cl)ccc32)C1c1ccc(Cl)cc1` (stereo unspecified) the pIC50 (HCT-116) was 4.41.

With `CCOC(=O)C1=NN(C(C)(C)C)C2(C(=O)Nc3cc(Cl)ccc32)C1c1cccc(Cl)c1F` (stereo unspecified) the pIC50 (HCT-116) was 4.49.

Work on `CCOC(=O)C1=NN(C2CCCCC2)C2(C(=O)Nc3cc(Cl)ccc32)C1c1ccc(F)cc1` (stereo unspecified) yielded a pIC50 (HCT-116) of 4.50 and a pIC50 (MCF7) of 4.69.

`CC(C)(C)N1N=C(C(=O)O)C(c2cccc(Cl)c2F)C12C(=O)Nc1cc(Cl)ccc12` (stereo unspecified) showed a pIC50 (HCT-116) of less than 4.00.

`O=C(NCCc1ccc(O)cc1)C1=NN(c2ccc(Cl)cc2)C2(C(=O)Nc3cc(Cl)ccc32)C1c1cccc(O)c1` (stereo unspecified) gave a pIC50 (HCT-116) of 4.57.

Compound `CCOC(=O)C1=NN(C2CCCCC2)C2(C(=O)Nc3cc(Cl)ccc32)C1c1cccc(F)c1` (stereo unspecified) has a pIC50 (HCT-116) of 4.56 and a pIC50 (LNCaP) of 4.88.

In the case of `CCOC(=O)C1=NN(C(C)(C)C)C2(C(=O)Nc3cc(Cl)c(F)cc32)C1c1cccc(F)c1` (stereo unspecified), the pIC50 (HCT-116) was 4.38.
